Source: ChEMBL document CHEMBL1155247, “SAR and biological evaluation of SEN12333/WAY-317538: Novel alpha 7 nicotinic acetylcholine receptor agonist” (Bioorg Med Chem, 2009)
The source made the active and inactive calls. No cut-off for these calls is given here.

Legend:
[1] = target: T1, Neuronal acetylcholine receptor subunit alpha-7 (Rattus norvegicus, UniProt Q05941); assay: Agonist activity at rat alpha7 nAChR expressed in rat GH4C1 cells assessed as calcium flux by FLIPR assay; assay type: functional, cell-based, GH4-C1
Procedure, shortened: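 GH4C1 cells stably expressing rat α7, 1 × 10^5 cells/well, cultured 24 h. Loaded 40 min at 37 °C with 4 µM Fluo-4-AM in HBSS-20 mM HEPES pH 7.4 with probenecid. FLIPR calcium flux read after first compound addition (1 min at 1 s, then every 30 s for 10 min). MAX–MIN signal normalized to positive control; EC50 by sigmoidal variable-slope fit.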

[2] = target: Histamine H3 receptor (Homo sapiens) (UniProt Q9Y5N1); assay: Binding affinity to histamine H3 receptor expressed in HEK293 cells at 10 uM; assay type: cell-based
[3] = target: T1, Neuronal acetylcholine receptor subunit alpha-7; assay: Displacement of [3H]epibatidine from rat alpha7 nAChR expressed in rat GH4C1 cells; assay type: cell-based, GH4-C1
Procedure, shortened: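 Membranes from GH4C1 cells expressing rat α7 were incubated with 5 nM [3H]-epibatidine in 50 mM HEPES pH 7.4 with KCl, NaCl and MgCl2, for 1 h at 23 °C. Nonspecific binding defined with 300 µM nicotine. Bound ligand separated by GF/B filtration with five washes in ice-cold buffer.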

[4] = target: Neuronal acetylcholine receptor subunit alpha-7 (Rattus norvegicus) (UniProt Q05941); assay: (§1) Activity at rat alpha7 nAChR expressed in rat GH4C1 cells by patch clamp technique; assay type: cell-based; settings: GH4-C1
Procedure, shortened: (§2)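 GH4C1 cells stably expressing rat α7 were pretreated with 0.5 mM Na-butyrate for 2 days. Whole-cell clamp at −60 mV; pipette contained K-gluconate, EGTA, ATP. Agonist or acetylcholine applied by fast perfusion in HBSS + 10 mM HEPES as 500 ms pulses at 10 s intervals, sampled at 1 kHz. Peak amplitude and charge measured; EC50 from concentration–response curves.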

[5] = target: T1, Neuronal acetylcholine receptor subunit alpha-7; assay: as §1; assay type: cell-based, GH4-C1; procedure, shortened: as §2
[6] = target: Acetylcholine receptor; alpha1/beta1/delta/gamma (Homo sapiens) (UniProt P02708+P07510+P11230+Q07001); assay: Activity at alpha-1-beta-1-gamma-delta nAChR in human TE671 cells assessed as effect on membrane potential by FLIPR assay; assay type: cell-based; settings: TE-671
Procedure, shortened: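 TE671 rhabdomyosarcoma cells, as endogenous muscle nAChR, were plated at 5 × 10^4 cells/well 24 h before assay. Loaded with membrane-potential dye in HBSS for 60 min at rt, then read on FLIPR with 10 s baseline before compound addition. First-addition signal taken as SUM of fluorescence, normalized to 1 µM epibatidine. EC50 from sigmoidal variable-slope fit.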

[7] = target: Neuronal acetylcholine receptor; alpha4/beta2 (Homo sapiens) (UniProt P17787+P43681); assay: Inhibition of alpha4beta2 nAChR at 10 uM; assay type: protein-complex assay
hERG (KCNH2) = hERG (KCNH2) (Homo sapiens, UniProt Q12809); assay: Inhibition of human ERG expressed in CHO cells at 1 uM; assay type: cell-based; settings: CHO cells expressing human ERG
[8] = Cmax in Wistar rat at 10 mg/kg, ip; assay type: ADME, organism-based; set-up: dose 10 mg/kg, route intraperitoneal; settings: in vivo
Procedure, shortened: (§3)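 Male Wistar rats, 6–8 weeks, 200–250 g, given a single 10 mg/kg ip dose at time 0. Plasma and brain were sampled at 0, 0.5, 1 and 3 h. Plasma was protein-precipitated with acetonitrile containing internal standard. Brain was homogenized and extracted with methanol. Analysis by LC–MS/MS; detection limits 1 ng/mL plasma and 10 ng/g brain.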

[9] = Half life in Wistar rat at 10 mg/kg, ip; assay type: ADME, organism-based; set-up: dose 10 mg/kg, route intraperitoneal; settings: in vivo; procedure, shortened: as §3
Rattus norvegicus [10] = assay: AUC (last) in Wistar rat at 10 mg/kg, ip; assay type: ADME, organism-based, Plasma; set-up: time 0 - last, dose 10 mg/kg, route intraperitoneal; settings: in vivo; procedure, shortened: as §3
[11] = Ratio of drug level from brain to plasma in Wistar rat at 10 mg/kg, ip; assay type: ADME, organism-based; set-up: dose 10 mg/kg, route intraperitoneal; procedure, shortened: as §3
[12] = Oral bioavailability in Wistar rat; assay type: ADME, organism-based; settings: in vivo
Rattus norvegicus [13] = assay: Inhibition of scopolamine-induced immediate working memory deficit in Wistar rat at 1 to 10 mg/kg, ip after 48 hrs by novel-object recognition test; assay type: functional, organism-based
[14] = target: T2, 5-hydroxytryptamine receptor 3A (Homo sapiens) (UniProt P46098); assay: Activity at human 5HT3 receptor expressed in human HEK293 cells assessed as calcium flux by FLIPR assay
T2 sequence (whole entry): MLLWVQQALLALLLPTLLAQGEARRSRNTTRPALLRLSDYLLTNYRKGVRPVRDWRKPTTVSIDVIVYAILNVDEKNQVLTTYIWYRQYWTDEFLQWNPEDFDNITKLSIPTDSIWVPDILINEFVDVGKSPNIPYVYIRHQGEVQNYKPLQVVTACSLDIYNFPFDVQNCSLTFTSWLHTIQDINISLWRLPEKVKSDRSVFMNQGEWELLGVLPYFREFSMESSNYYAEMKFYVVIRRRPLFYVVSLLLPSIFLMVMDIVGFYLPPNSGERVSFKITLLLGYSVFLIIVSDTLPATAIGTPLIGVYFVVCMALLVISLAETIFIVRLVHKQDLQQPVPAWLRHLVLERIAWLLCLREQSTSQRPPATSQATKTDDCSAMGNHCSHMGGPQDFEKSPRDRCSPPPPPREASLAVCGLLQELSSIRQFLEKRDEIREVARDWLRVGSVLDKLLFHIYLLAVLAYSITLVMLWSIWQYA

Rattus norvegicus [15] = assay: Inhibition of MK-801-induced immediate working memory deficit in Long Evans rat at 1 to 10 mg/kg, ip after 48 hrs by novel-object recognition test
Rattus norvegicus [16] = assay: Cognitive enhancing effect in Wistar rat assessed as minimized spontaneous decay of episodic memory at 3 mg/kg, ip after 24 hrs by novel-object recognition test

T1 sequence (Q05941 whole entry): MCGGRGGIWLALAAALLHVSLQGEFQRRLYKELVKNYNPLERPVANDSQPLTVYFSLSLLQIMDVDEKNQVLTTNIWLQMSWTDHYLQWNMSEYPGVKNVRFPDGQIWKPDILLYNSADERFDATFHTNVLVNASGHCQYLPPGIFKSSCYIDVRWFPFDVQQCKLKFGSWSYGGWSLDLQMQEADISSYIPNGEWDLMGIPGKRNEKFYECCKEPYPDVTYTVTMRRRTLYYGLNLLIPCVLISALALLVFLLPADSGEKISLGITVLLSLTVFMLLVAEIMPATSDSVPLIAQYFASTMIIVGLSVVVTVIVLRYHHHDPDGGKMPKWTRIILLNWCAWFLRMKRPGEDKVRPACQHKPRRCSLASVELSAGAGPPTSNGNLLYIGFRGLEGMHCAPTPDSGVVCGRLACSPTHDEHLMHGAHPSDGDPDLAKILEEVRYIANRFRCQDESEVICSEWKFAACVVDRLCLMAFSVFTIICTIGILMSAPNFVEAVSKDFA
Chain of Histamine H3 receptor (Homo sapiens) (Q9Y5N1 whole entry): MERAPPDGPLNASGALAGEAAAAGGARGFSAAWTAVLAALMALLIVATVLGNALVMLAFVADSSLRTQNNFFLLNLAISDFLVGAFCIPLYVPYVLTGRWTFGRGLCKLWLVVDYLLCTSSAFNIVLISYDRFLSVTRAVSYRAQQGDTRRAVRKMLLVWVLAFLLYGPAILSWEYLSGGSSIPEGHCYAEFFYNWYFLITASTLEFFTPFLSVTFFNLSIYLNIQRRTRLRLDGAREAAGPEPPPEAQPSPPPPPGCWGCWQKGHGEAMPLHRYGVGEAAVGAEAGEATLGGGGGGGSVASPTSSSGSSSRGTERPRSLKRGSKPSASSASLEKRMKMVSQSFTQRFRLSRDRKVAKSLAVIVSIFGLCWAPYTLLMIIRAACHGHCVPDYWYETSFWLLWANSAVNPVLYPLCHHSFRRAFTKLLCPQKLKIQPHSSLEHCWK
Chain of Neuronal acetylcholine receptor subunit alpha-7 (Rattus norvegicus) (Q05941 whole entry, the tested form may be a part): as the sequence (Q05941 whole entry) above
Chain of hERG (KCNH2) (Q12809 whole entry): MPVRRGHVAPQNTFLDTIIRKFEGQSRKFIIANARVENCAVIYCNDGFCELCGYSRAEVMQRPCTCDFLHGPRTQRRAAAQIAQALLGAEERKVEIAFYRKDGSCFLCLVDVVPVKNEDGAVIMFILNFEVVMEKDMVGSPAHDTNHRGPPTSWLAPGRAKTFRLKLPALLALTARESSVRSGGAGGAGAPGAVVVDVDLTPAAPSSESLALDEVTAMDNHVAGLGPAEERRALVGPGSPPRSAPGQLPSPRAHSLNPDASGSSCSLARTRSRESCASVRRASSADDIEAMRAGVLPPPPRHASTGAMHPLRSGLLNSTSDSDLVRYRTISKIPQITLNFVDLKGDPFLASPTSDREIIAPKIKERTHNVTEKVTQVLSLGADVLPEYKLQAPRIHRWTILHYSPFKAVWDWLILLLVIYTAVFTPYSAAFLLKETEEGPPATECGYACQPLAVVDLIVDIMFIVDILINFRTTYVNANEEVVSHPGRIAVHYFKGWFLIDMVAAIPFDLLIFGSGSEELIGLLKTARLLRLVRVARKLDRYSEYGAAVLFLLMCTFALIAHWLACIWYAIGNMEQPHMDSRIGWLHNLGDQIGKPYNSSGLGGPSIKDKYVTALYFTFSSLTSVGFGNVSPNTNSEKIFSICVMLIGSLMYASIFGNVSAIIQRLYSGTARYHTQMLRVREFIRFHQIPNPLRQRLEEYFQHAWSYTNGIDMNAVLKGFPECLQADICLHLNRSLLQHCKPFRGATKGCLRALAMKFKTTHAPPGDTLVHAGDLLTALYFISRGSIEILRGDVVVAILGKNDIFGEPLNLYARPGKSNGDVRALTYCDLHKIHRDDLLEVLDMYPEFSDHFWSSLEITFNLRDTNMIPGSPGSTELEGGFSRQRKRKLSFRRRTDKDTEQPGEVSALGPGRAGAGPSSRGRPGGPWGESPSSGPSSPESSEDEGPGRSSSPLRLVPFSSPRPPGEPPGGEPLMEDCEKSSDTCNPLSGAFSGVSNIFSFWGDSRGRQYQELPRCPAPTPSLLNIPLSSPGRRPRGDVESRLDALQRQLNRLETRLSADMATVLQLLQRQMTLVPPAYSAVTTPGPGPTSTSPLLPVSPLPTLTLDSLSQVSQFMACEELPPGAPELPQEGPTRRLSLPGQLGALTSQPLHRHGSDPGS

With `O=C(CCCCN1CCCCCC1)Nc1ccc(-c2cccnc2)cc1` the EC50 [1] was 540 nM.
`CC(=O)N1CCCN(CCCCC(=O)Nc2ccc(-c3cccnc3)cc2)CC1` gave an EC50 [1] of 2660 nM.
In the case of `O=C(CCCCN1CCCCC1)Nc1ccc(-c2ccc(F)cc2F)cc1`, the EC50 [1] is reported as 160 nM.
With `CN1CCN(CCCCC(=O)Nc2ccc(-c3cccnc3)cc2)CC1` the EC50 [1] was 3560 nM.
`COc1ccc(N2CCN(CCCCNC(=O)c3ccc(-c4ccccc4Cl)cc3)CC2)c(OC)c1` gave an EC50 [1] of 3110 nM.
`O=C(CCCCN1CCCCC1)Nc1ccc(Br)cc1` gave an EC50 [1] of 1350 nM.
Compound `NC(=O)c1cccc(-c2ccc(NC(=O)CCCCN3CCCCC3)cc2)c1` has an EC50 [1] of 90 nM.
Compound `Cc1cccc(NC(=O)CCCCN2CCCCC2)c1` has an EC50 [1] greater than 30000 nM.
`COc1ccc(N2CCN(CCCCNC(=O)c3ccc(-c4ccccc4F)cc3)CC2)c(OC)c1` gave an EC50 [1] of 6030 nM.
`COc1ccccc1N1CCN(CCCCC(=O)Nc2ccc(-c3cccnc3)cc2)CC1` gave an EC50 [1] of 2470 nM.
Compound `O=C(CCCCN1CCCCC1)Nc1ccc2ncccc2c1` has an EC50 [1] of 5070 nM.
Compound `O=C(CCCCN1CCCCC1)Nc1ccc2c(c1)OCO2` has an EC50 [1] of 10900 nM.
`CC(=O)Nc1cccc(-c2ccc(NC(=O)CCCCN3CCCCC3)cc2)c1` showed an EC50 [1] of 120 nM.
Compound `COc1ccc(N2CCN(CCCCNC(=O)c3ccc(-c4ccccc4OC)cc3)CC2)c(OC)c1` has an EC50 [1] of 2910 nM.
With `CCN(CC)C(=O)C1CCCN(CCCCC(=O)Nc2ccc(-c3cccnc3)cc2)C1` (stereo not drawn) the EC50 [1] was greater than 30000 nM.
For `Cl.O=C(CCCCN1CCOCC1)Nc1ccc(-c2cccnc2)cc1`, the EC50 [1] was 1650 nM, the Activity [2] was “Active” and the Ki [3] was 260 nM. For the same compound, the Emax [4] was 88%, the EC50 [5] was 12000 nM and the Activity [6] was “inactive”. It also gave an inhibition [7] of 45%, an inhibition at 1 µM (hERG (KCNH2)) of 6% and a Cmax [8] of 244 ng/mL. For the same compound, the half-life [9] was 48 min, the AUC (Rattus norvegicus [10]) was 347 ng·h/mL and the Kp [11] was 2.5. For the same compound, the bioavailability [12] was 57%, the inhibition (Rattus norvegicus [13]) was “Active” and the Selectivity ratio [14] was “inactive”. For the same compound, the inhibition (Rattus norvegicus [15]) was “Active” and the Activity (Rattus norvegicus [16]) was “Active”.
Compound `COc1ccc(N2CCN(CCCCNC(=O)c3ccc([N+](=O)[O-])cc3)CC2)c(OC)c1` has an EC50 [1] greater than 30000 nM.
In the case of `O=C(CCCCN1CCCCC1)Nc1cccc(Br)c1`, the EC50 [1] is reported as 2070 nM.
`CC(=O)c1cccc(-c2ccc(NC(=O)CCCCN3CCCCC3)cc2)c1` showed an EC50 [1] of 990 nM.
`COc1ccc(N2CCN(CCCCNC(=O)c3ccc(-c4ccccc4C)cc3)CC2)c(OC)c1` showed an EC50 [1] of 5770 nM.
`COc1ccc(N2CCN(CCCCNC(=O)c3ccc(-c4ccccc4)cc3)CC2)c(OC)c1` showed an EC50 [1] greater than 30000 nM.
`COc1ccc(N2CCN(CCCCNC(=O)c3ccc(Br)cc3)CC2)c(OC)c1` showed an EC50 [1] greater than 30000 nM.
In the case of `CC(C)Oc1ccccc1-c1ccc(NC(=O)CCCCN2CCCCC2)cc1`, the EC50 [1] is reported as 240 nM.
`O=C(CCCCN1CCCCC1)Nc1ccc(-c2cccnc2)cc1` showed an EC50 [1] of 530 nM.
In the case of `CN(CCCCC(=O)Nc1ccc(-c2cccnc2)cc1)CCc1ccccn1`, the EC50 [1] is reported as 3270 nM.
`CC(=O)N1CCN(CCCCC(=O)Nc2ccc(-c3cccnc3)cc2)CC1` gave an EC50 [1] of 2780 nM.
In the case of `COc1ccc(N2CCN(CCCCNC(=O)c3ccc(-c4ccccn4)cc3)CC2)c(OC)c1`, the EC50 [1] is reported as 2840 nM.
